Article PMC5679172 (The Journal of Experimental Medicine, 2017)

Tests used:
Type in all cases: cell-based, mouse
LPS-induced priming = LPS-induced priming in BMDMs; settings: for LPS-induced TNF-α production or pro–IL-1β expression: BMDMs treated with inhibitor before LPS stimulation
potassium efflux = assay: intracellular potassium detection in BMDMs; settings: LPS-primed Nlrp3−/− BMDMs
Outline: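 BMDMs plated overnight and primed with LPS 50 ng/ml for 3 h, then given test compound for 30 min and nigericin for 30 min. […] Intracellular K+ quantified by ICP optical emission spectrometry with yttrium as internal standard.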

chloride efflux = assay: intracellular chloride detection in BMDMs; settings: LPS-primed Nlrp3−/− BMDMs
Outline: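 BMDMs plated overnight and primed with LPS 50 ng/ml for 3 h, then given test compound for 30 min and nigericin for 15 min. Cells lysed in water for 15 min at 37°C and spun at 10,000 g for 5 min. Supernatant mixed with MQAE and signal read on a plate reader. Residual extracellular chloride subtracted using a control.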

NLRC4 inflammasome = assay: Salmonella infection-induced NLRC4 inflammasome activation in BMDMs; settings: LPS-primed BMDMs, IL-1β ELISA
Outline: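 BMDMs plated at 5 × 10^5/ml and primed next day with LPS 50 ng/ml for 3 h. Test compound added for 30 min, then cells infected with Salmonella typhimurium for 4 h. Supernatant IL-1β measured by ELISA.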

AIM2 inflammasome = assay: cytosolic poly; settings: LPS-primed BMDMs, cytosolic double-stranded DNA poly(dA:dT), IL-1β ELISA
Outline: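 BMDMs plated at 5 × 10^5/ml and primed next day with LPS 50 ng/ml for 3 h. Test compound added for 30 min, then poly(dA:dT) (0.5 µg/ml) delivered by lipofection for 4 h. Supernatant IL-1β measured by ELISA.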

Cc1ccc(S(=O)(=O)/C=C/C#N)cc1 [BAY 11-7082]
LPS-induced TNF-α production or pro–IL-1β expression (LPS-induced priming): could suppress

CC(O)CC(=O)O (stereo not drawn) [BHB, β-hydroxybutyrate]
LPS-induced TNF-α production or pro–IL-1β expression (LPS-induced priming): could suppress | nigericin-induced potassium efflux (decrease of intracellular potassium) (potassium efflux): could suppress

CC(C)(O)c1coc(S(=O)(=O)NC(=O)Nc2c3c(cc4c2CCC4)CCC3)c1 [MCC950]
LPS-induced priming effects (LPS-induced priming; BMDMs): no effect | nigericin-induced potassium efflux (decrease of intracellular potassium) (potassium efflux): could not | nigericin-induced chloride efflux (decrease of intracellular chloride) (chloride efflux): could inhibit

O=C(O)c1ccccc1Nc1cccc(C(F)(F)F)c1 [flufenamic acid]
LPS-induced TNF-α production or pro–IL-1β expression (LPS-induced priming): could suppress | nigericin-induced potassium efflux (decrease of intracellular potassium) (potassium efflux): could not | nigericin-induced chloride efflux (decrease of intracellular chloride) (chloride efflux): blocked

O=C(/C=C/c1ccc(O)cc1)c1ccc(O)cc1O [isoliquiritigenin]
LPS-induced TNF-α production or pro–IL-1β expression (LPS-induced priming): could suppress

Cc1cccc(Nc2ccccc2C(=O)O)c1C [mefenamic acid]
LPS-induced TNF-α production or pro–IL-1β expression (LPS-induced priming): could suppress

C=C1C(=O)O[C@H]2[C@H]1CC/C(C)=C/CC[C@@]1(C)O[C@@H]21 [parthenolide]
NLRC4 inflammasome activation (NLRC4 inflammasome): could also inhibit | AIM2 inflammasome activation (AIM2 inflammasome): could also inhibit | LPS-induced TNF-α production or pro–IL-1β expression (LPS-induced priming): could suppress

C[S+]([O-])CCCCN=C=S (centres unmarked) [sulforaphane]
NLRC4 inflammasome activation (NLRC4 inflammasome): could also inhibit | AIM2 inflammasome activation (AIM2 inflammasome): could also inhibit | LPS-induced TNF-α production or pro–IL-1β expression (LPS-induced priming): could suppress
